Screens deposited in PubChem BioAssay by Broad Institute.
FGF22 binding: binders of recombinant human FGF22 by thermal shift; Q9HCT0; SYPRO orange fluorescence; percent of sucrose octasulfate shift, DMSO zero; activity (Tm shift, normalised), % at 9.99 µM; 340,000 tested, 1.5% active;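 active = mean Tm shift, scaled 0 neutral to 100 positive control, at about 1.3% or above, every replicate too, limit read from the data; inconclusive = no clear call, values can overlap the other calls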
F508del corr: correctors of CFTR F508del function in bronchial epithelial cells; CFBE cells, YFP halide quenching; stimulated with forskolin plus potentiator P3; % fluorescence drop versus neutral controls; activity (quench increase), % at 7.58 µM; 350,000 tested, 0.36% active; AID 720511;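 active = mean added fluorescence quench of at least 8% versus neutral control, with both replicates also reaching 8%; inconclusive = only one of the mean or replicate conditions met; inactive = mean below 8% and not both replicates reaching 8%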;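 note: cells transiently co-express mutant CFTR-F508del with the halide-sensitive YFP; corrector assay measuring rescue of mutant channel to the surface after 24 h compound exposure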
DENV2 CPE: DENV2-induced cell death inhibition; CPE inhibition, % at 9.99 µM; DENV2-infected cells, cytopathic effect rescue, plate reader; AID 651640; 350,000 tested, 1.7% active; in the data active = CPE inhibition above about 20%, passing the limit was not always enough; inconclusive = no clear call, values can overlap the other calls; tested in BHK-21 cells;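 note: 0% = median of neutral control wells and 100% = median of positive control wells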
ERAP1 inh: ERAP1 (human) enzyme inhibition; Q9NZ08; 340,000 tested, 0.15% active; inhibition, % at 10.7 µM; recombinant ERAP1, Leu-AMC fluorescence, 60 min;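 active = mean replicate inhibition of at least 30%, or all replicates individually reaching that 30% level; inactive = mean below 30% and not every replicate reaching it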;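 note: 0% = neutral control wells and 100% = L-leucinethiol positive control wells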
E-selectin induc: E-selectin induction on HUVECs. P16581. HUVEC E-selectin immunofluorescence imaging; normalized: neutral wells 0, TNF-alpha wells 100. activation, % at 7.58 µM. 260,000 tested, 0.37% active. AID 686992;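 active = mean E-selectin-positive cell signal at least 10% of the positive control, reached in at least 60% of replicates, without over 20% cell loss; inconclusive = no rule given, readout overlaps actives, possibly toxicity-flagged; inactive = the rest, including those meeting only one limit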
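Read-out basis: % PE-positive cells; Test system: HUVEC primary endothelial cells; Technique: immunofluorescence imaging; Dosing: single-point compound dose.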
* = called active by the depositor; ? = inconclusive; · = not tested or not shown. In the library only some 3.7% were active in any assay of this set; here they are far more common.

SMILES	FGF22 binding	F508del corr	DENV2 CPE	ERAP1 inh	E-selectin induc
Cc1ccc(S(=O)(=O)Nc2cccc3c2O[C@H](CN(C)Cc2ccc(C(=O)O)cc2)[C@@H](C)CN([C@@H](C)CO)C3=O)cc1	-0.1	-0.7	13.5	1.1	1.2
Cc1ccc(NC(=O)c2nnn(-c3cccc(C(F)(F)F)c3)c2N)cc1	53.3*	-3.6	-7.6	2.5	·
CC1(C)N=C(N)NC(Nc2ccccc2Cl)=N1	43.0*	-0.8	8.0	-0.5	·
CCCC(=O)Nc1ccc2c(c1)OC[C@@H](C)N(C(=O)c1ccccc1F)C[C@H](C)[C@H](OC)CN(C)C2=O	·	0.1	·	·	-0.1
CN1c2ccc(C#Cc3cccnc3)cc2[C@H]2[C@H](CCN2S(=O)(=O)c2cccc(F)c2)[C@@H]1CO	0.5	2.2	?	-0.4	1.0
C[C@@H]1CN([C@@H](C)CO)C(=O)c2cc(NS(C)(=O)=O)ccc2O[C@@H](C)CCCCO[C@@H]1CN(C)C(=O)Cc1ccccc1	-0.1	0.2	4.9	2.7	0.0
O=C(NC1CCCC1)C1C(c2ccc(C(F)(F)F)cc2)=Nc2ccccc2N1C(=O)c1ccccc1 (stereo unspecified)	-0.3	-1.0	4.1	·	135.6*
CCOc1ccc(N(CC)C(=O)COc2cc(=O)n(C)c3ccccc23)cc1	0.0	8.8*	4.1	0.8	0.3
CCCCCCn1c(=O)n2n(c1=O)C[C@]1(OC(=O)Nc3cccs3)CN(S(=O)(=O)c3ccc(C)cc3)C[C@]1(O)C2	-0.1	1.1	0.0	-3.2	·
O=C(Nc1ccc(F)cc1)Nc1ccccc1NS(=O)(=O)c1cccs1	49.5*	-5.2	3.0	-6.1	1.9
CCc1nnc(NC(=O)c2cc([N+](=O)[O-])ccc2N2CCOCC2)s1	-0.1	-1.0	-4.6	-1.6	1.1
CCNC(=O)C[C@H]1C=C[C@@H](NC(=O)NC2CCCCC2)[C@H](CO)O1	-0.2	-0.4	-2.8	-4.7	0.4
Fc1ccccc1COc1ccc2ccccc2c1CNc1nn[nH]n1	43.0*	1.3	2.0	1.7	·
CN(C)C(=O)C[C@H]1C=C[C@H](NC(=O)NC2CCCCC2)[C@@H](CO)O1	0.2	-1.7	-4.8	-1.5	-0.3
C#CCOCCOCCOCCNc1nc(N2CCOCC2)nc(N2CCN(C(=O)[C@H](Cc3ccc(O)cc3)n3cc([C@@H](N)CC(C)C)nn3)CC2)n1	0.1	-2.9	20.4*	·	-0.1
Cc1cc(OC(C)C(=O)NC2CC(C)(C)NC(C)(C)C2)c2c(C)c(C)c(=O)oc2c1 (stereo unspecified)	-0.1	0.5	45.0*	12.8	0.1
COc1ccc(NC(=O)Nc2ccc3c(c2)C(=O)N([C@H](C)CO)C[C@@H](C)[C@@H](CN(C)C(=O)c2ccccc2)OCCCC[C@H](C)O3)cc1	0.2	0.4	1.7	-0.4	1.0
Cc1cc(Cn2nc(C(=O)NCc3cccc(Br)c3)cc2-c2ccccc2)on1	0.1	2.0	1.4	0.4	-0.1
CS(=O)(=O)Nc1ccc2c(c1)[C@H]1C[C@@H](CC(=O)NCc3ccc(Cl)cc3)O[C@@H](CO)[C@H]1O2	0.2	1.2	-1.4	0.5	-0.1
O=C1COc2ccc(S(=O)(=O)N3CCCCC3)cc2N1	-0.4	-2.4	-5.8	-1.2	-0.1
COc1ccc2c3c([nH]c2c1)[C@H](CO)N(C(=O)Nc1ccc(F)cc1)CC31CN(CC2CC2)C1	0.0	0.2	29.2*	·	-0.2
CCCNC(=O)N1C[C@H](O)COC[C@H]2O[C@H](CC(=O)N[C@H]3CCN(Cc4ccccc4)C3)CC[C@@H]21	-0.1	2.0	1.4	2.5	1.4
C[C@H](CO)N1C[C@H](C)[C@H](CN(C)Cc2ccc(C(=O)O)cc2)Oc2ccc(NC(=O)Nc3ccc(F)cc3)cc2CC1=O	-0.2	3.0	3.9	0.3	-5.8
C[C@H]1CCCCO[C@H](CN(C)C(=O)CCCN(C)C)[C@@H](C)CN([C@@H](C)CO)C(=O)c2cc(NC(=O)Cc3ccccc3)ccc2O1	-1.0	1.2	29.0*	2.9	·
CC=Cc1ccc2n(c1=O)C[C@@H]1[C@@H](CO)[C@H](C(=O)N3CCOCC3)N(Cc3ccccc3)[C@H]21 (mixture of isomers)	-0.4	2.6	-3.9	3.1	1.2
C[C@@H]1CN([C@H](C)CO)C(=O)c2cc(NC(=O)c3ccccc3)ccc2O[C@@H](C)CCCCO[C@H]1CN(C)Cc1ccccc1	-0.2	1.6	13.2	·	·
